An excerpt weighted towards active compounds, which were near 1.5% of everything screened.
NR2E3 ag-1 = inhibitors of NR2E3-RetCOR corepressor binding, primary screen, NR2E3 agonist project, biochemical, TR-FRET, GST-NR2E3, biotin-RetCOR; 1536-well; inhibition of corepressor binding, % at 4.78 µM; 0.12% of 320,000 active;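 active = percent inhibition above the cutoff of mean plus 3 SD of all tested compounds, set per screening campaign, cut at about 20% in these data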;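 note: 0% = DMSO wells and 100% = biotin wells as full block of FRET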
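System: GST-tagged NR2E3 plus biotinylated RetCOR corepressor; Amount: 1.35 nM GST-tagged NR2E3 final; Dosing: single nominal compound dose of 4.8 µM; Schedule: 5 h incubation at 4 °C; Technique: TR-FRET with europium anti-GST and streptavidin-D2, 340 nm excitation; Controls: biotin wells as high control, 0.6% DMSO wells as low control.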
GalR3 antag = GalR3 antagonists in HEK293 cells, primary screen, cell-based, fluorescence readout; AID 651719, 2012; HEK293 GalR3-CNG cAMP membrane potential fluorescence; galR3 body fused to GalR1 C-terminus; 0.44% of 360,000 active; inhibition, % at 3 µM;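 active = inhibition above the screen-wide average plus 3 SD, cut at about 13% in these data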;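 note: forskolin and galanin both at EC90 stimulate the cells; cAMP rise reported by CNG channel membrane potential dye signal; 0% = forskolin plus galanin with DMSO and 100% = forskolin alone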
Target sequence (O60755 1-299 limits assumed): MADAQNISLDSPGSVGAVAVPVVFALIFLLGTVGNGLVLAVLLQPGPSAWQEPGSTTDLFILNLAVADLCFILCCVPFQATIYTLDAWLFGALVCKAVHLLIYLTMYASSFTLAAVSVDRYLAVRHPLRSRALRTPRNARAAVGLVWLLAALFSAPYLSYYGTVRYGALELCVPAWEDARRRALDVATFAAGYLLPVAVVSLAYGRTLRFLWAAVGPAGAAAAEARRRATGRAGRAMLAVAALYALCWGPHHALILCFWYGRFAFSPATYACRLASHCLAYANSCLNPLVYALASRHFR
Jurkat NFkB inh = inhibitors of induced NF-kB luciferase reporter, primary screen, TCR NF-kB activation inhibitor project, cell-based, luminescence, uHTS. 0.53% of 330,000 active. inhibition, % at 4 µM. Jurkat, PMA/ionomycin-induced NF-kB luciferase reporter. AID 435003, 2010; in the data active = inhibition above about 50%
697 NFkB inh = inhibitors of PMA/ionomycin-induced NF-kB reporter, 697 cells, primary screen, B-cell NF-kB inhibitor project, cell-based, luminescence, uHTS | 697 B-cell NF-kB luciferase reporter, 16 h | inhibition, % at 4 µM | 0.33% of 330,000 active; in the data active = inhibition above about 35%
GASC-1 inh = inhibitors of GASC-1 histone demethylase, primary screen, biochemical, fluorescence, DELFIA europium. Lysine-specific demethylase 4C (Homo sapiens), Q9H3R0. GST-JMJD2C(1-420) H3K9me3 demethylation. inhibition, % at 2.35 µM. 0.069% of 330,000 active;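 active = more than half of a compound's replicate wells show inhibition beyond 50%, single wells judged on their own value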;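 note: signal counts dimethyl H3K9 product captured on neutravidin plate; 0% = median of DMSO wells and 100% = 0.3 times that DMSO median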
Target sequence (Q9H3R0 1-420 limits assumed): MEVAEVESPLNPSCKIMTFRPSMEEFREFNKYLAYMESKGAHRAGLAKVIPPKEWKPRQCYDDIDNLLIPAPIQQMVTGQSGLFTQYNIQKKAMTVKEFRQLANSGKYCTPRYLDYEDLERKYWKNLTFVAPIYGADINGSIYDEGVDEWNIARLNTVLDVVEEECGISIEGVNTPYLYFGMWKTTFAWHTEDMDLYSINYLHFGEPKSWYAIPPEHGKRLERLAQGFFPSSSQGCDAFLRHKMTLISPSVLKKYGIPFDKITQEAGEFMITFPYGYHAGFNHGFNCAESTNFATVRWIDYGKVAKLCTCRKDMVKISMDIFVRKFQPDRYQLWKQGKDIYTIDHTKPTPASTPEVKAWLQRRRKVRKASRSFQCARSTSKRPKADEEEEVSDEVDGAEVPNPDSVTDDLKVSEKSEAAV
NR2E3 ag-2 = NR2E3 agonists in two-hybrid cells, primary screen, cell-based, luminescence, CHO-S, Gal4-NCOR/VP16-NR2E3 | Photoreceptor-specific nuclear receptor (Homo sapiens), Q9Y5X4 | luciferase | inhibition of corepressor binding, % at 3.98 µM | 0.35% of 360,000 active | AID 602229, 2012;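 active = inhibition above the mean of all tested compounds plus 3 SD, cut at about 70% in these data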;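 note: 0% = DMSO with NR2E3 transfected cells and 100% = cells lacking NR2E3 construct; higher means lower luciferase signal from less NR2E3 corepressor binding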
Jurkat NFkB conf = PMA/ionomycin-induced NF-kB reporter inhibitors, Jurkat retest, confirmation, T-cell NF-kB inhibitor project, cell-based, luminescence, single concentration; shares compounds with Jurkat NFkB inh; Jurkat NF-kB luciferase, 16 h; inhibition, % at 4 µM; 27% of 2,700 active; AID 435020, 2010;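 active = inhibition reaching about 45% at 4 µM in either replicate, limit read from the data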;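 note: plate controls were PMA/ionomycin stimulated DMSO wells for no effect and unstimulated DMSO wells for full effect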
Numbers without * were called inactive.

Screening Cc1nc(C)c(C(=O)O)c(-c2cccs2)c1C(=O)O returned NR2E3 ag-1 -0.7, GalR3 antag -6.3, Jurkat NFkB inh -7.2, 697 NFkB inh 8.5, GASC-1 inh 12.4 and NR2E3 ag-2 11.7.
`Cc1c(NC(=O)c2nn(CC(C)C)c(=O)c3ccccc23)c(=O)n(-c2ccccc2)n1C` gave GalR3 antag -4.5, Jurkat NFkB inh 9.8, 697 NFkB inh 0.6 and NR2E3 ag-2 20.4.
`O=C(Nc1ccc(Cl)c(S(=O)(=O)N2CCOCC2)c1)c1ccc(OCC2CCCO2)cc1` (stereo not drawn) gave NR2E3 ag-1 2.7, Jurkat NFkB inh 60.0*, 697 NFkB inh -36.0, GASC-1 inh -40.8, NR2E3 ag-2 -27.7 and Jurkat NFkB conf 64.2*.
`CCN(CC)c1ccc2c(cc1=O)[C@@H](NC)CCc1cc(OC)c(OC)c(OC)c1-2` gave NR2E3 ag-1 2.0, GalR3 antag -6.4, Jurkat NFkB inh 60.0*, 697 NFkB inh -3.2, GASC-1 inh -2.7, NR2E3 ag-2 -30.3 and Jurkat NFkB conf 3.0.
For Cc1cc(NC(=O)COC(=O)C2CCN(S(=O)(=O)c3ccccc3)CC2)c([N+](=O)[O-])cc1C the results were NR2E3 ag-1 2.3, GalR3 antag 2.0, Jurkat NFkB inh -7.4, 697 NFkB inh -42.0, GASC-1 inh 11.1 and NR2E3 ag-2 -17.7.
Screening COC(=O)NNC(=O)c1ccc(Cl)cc1Cl returned NR2E3 ag-1 -2.3, GalR3 antag -1.7, Jurkat NFkB inh 6.8, 697 NFkB inh -4.1, GASC-1 inh -1.4 and NR2E3 ag-2 -7.1.
Screening Cn1c2ccccc2c(=O)c2ccc(C#CC3(N)CCCCC3)cc21 returned NR2E3 ag-1 4.8, GalR3 antag 9.3, Jurkat NFkB inh -175.9, 697 NFkB inh -164.9, GASC-1 inh -2.0, NR2E3 ag-2 -35.0 and Jurkat NFkB conf -16.6.
COc1ccccc1C1c2ccc3ccccc3c2Oc2ncn(CCN(C)C)c(=N)c21 (stereo not drawn) was read as NR2E3 ag-1 -1.5, GalR3 antag -12.9, Jurkat NFkB inh 77.7*, 697 NFkB inh 7.4, GASC-1 inh -19.1, NR2E3 ag-2 -14.8 and Jurkat NFkB conf 13.2.
`COc1ccccc1NC(=S)N(Cc1ccco1)Cc1cc2cc(C)c(C)cc2[nH]c1=O` gave NR2E3 ag-1 -0.5, GalR3 antag 1.2, Jurkat NFkB inh 66.8*, 697 NFkB inh -17.0, GASC-1 inh -8.2, NR2E3 ag-2 -58.2 and Jurkat NFkB conf 5.0.
Screening O=C1Nc2ccc(S(=O)(=O)NCCCO)c3cccc1c23 returned GalR3 antag -0.6, Jurkat NFkB inh -4.3, 697 NFkB inh -3.4, GASC-1 inh -10.9 and NR2E3 ag-2 9.5.
Screening O=[N+]([O-])c1ccc(Cl)c2cccnc12 returned NR2E3 ag-1 1.6, GalR3 antag -5.5, Jurkat NFkB inh -0.6, 697 NFkB inh 6.0, GASC-1 inh -6.4 and NR2E3 ag-2 -3.1.
`Cc1ccc(Cn2c(=N)n(CC(O)COc3ccccc3)c3ccccc32)cc1` (stereo not drawn) gave NR2E3 ag-1 1.4, GalR3 antag -11.7, Jurkat NFkB inh 52.6*, 697 NFkB inh -39.7, GASC-1 inh 12.1, NR2E3 ag-2 -5.5 and Jurkat NFkB conf 12.1.
`O=C(N/N=C\c1c(O)ccc2ccccc12)c1cncc(Br)c1` gave NR2E3 ag-1 2.5, GalR3 antag -3.5, Jurkat NFkB inh 52.3*, 697 NFkB inh -8.3, GASC-1 inh 4.2, NR2E3 ag-2 2.9 and Jurkat NFkB conf 79.2*.
CCOC(=O)CSc1nnc(NC(=O)CCc2ccccc2)s1 was read as NR2E3 ag-1 1.5, GalR3 antag -10.5, Jurkat NFkB inh 5.8, 697 NFkB inh 9.0, GASC-1 inh 4.2 and NR2E3 ag-2 -28.8.
`COc1ccc2ccccc2c1/C=N/NC(=O)c1nnn(-c2nonc2N)c1C(C)C` gave NR2E3 ag-1 8.2, GalR3 antag -11.1, Jurkat NFkB inh 7.5, 697 NFkB inh -16.9, GASC-1 inh 9.9 and NR2E3 ag-2 -7.6.
For CO/N=C/C(=N\Nc1ccc(C)cc1)C(=O)c1ccc(OC)cc1 the results were NR2E3 ag-1 3.5, GalR3 antag 2.0, Jurkat NFkB inh 50.9*, 697 NFkB inh -6.2, GASC-1 inh 5.9, NR2E3 ag-2 -7.8 and Jurkat NFkB conf 32.9.
COc1ccc(-c2csc(C(O)c3ccc(OC)cc3)n2)cc1 (stereo not drawn) was read as GalR3 antag -3.6 and NR2E3 ag-2 19.6.
Cc1c(C(=O)Nc2ccccc2)csc1-c1ccccc1 was read as NR2E3 ag-1 0.3, GalR3 antag -4.0, Jurkat NFkB inh -265.7, 697 NFkB inh 5.6, GASC-1 inh -2.9, NR2E3 ag-2 -35.7 and Jurkat NFkB conf -195.2.
For CN(Cc1ccsc1)C(=O)Cn1cc(Br)ccc1=O the results were NR2E3 ag-1 1.4, GalR3 antag -10.6, Jurkat NFkB inh -36.7, 697 NFkB inh -28.7, GASC-1 inh -7.2 and NR2E3 ag-2 -41.5.
COc1ccc2nc(Nc3ccccc3)sc2c1 was read as NR2E3 ag-1 0.0, GalR3 antag -4.2, Jurkat NFkB inh -186.4, 697 NFkB inh -132.1, GASC-1 inh -4.9, NR2E3 ag-2 -153.8 and Jurkat NFkB conf -117.2.
Screening CC(c1ccco1)N(C(=O)c1ccc(C#N)cc1)c1ccccn1 (stereo not drawn) returned NR2E3 ag-1 0.1, GalR3 antag -2.7, Jurkat NFkB inh -9.8, 697 NFkB inh 15.3, GASC-1 inh 18.7 and NR2E3 ag-2 -1.2.
Cn1cccc1/C=N/NC(=O)c1cc(-c2cccs2)nc2ccccc12 was read as NR2E3 ag-1 -1.7, GalR3 antag -2.5, Jurkat NFkB inh 53.1*, 697 NFkB inh -15.3, GASC-1 inh 26.5, NR2E3 ag-2 -20.1 and Jurkat NFkB conf 3.5.
Screening COc1ccc(NC(=S)NN(C)C(=S)Nc2ccc(OC)cc2)cc1 returned NR2E3 ag-1 3.8, GalR3 antag 2.1, Jurkat NFkB inh 65.5*, 697 NFkB inh -49.0, GASC-1 inh 5.9, NR2E3 ag-2 -31.9 and Jurkat NFkB conf -2.0.
